The record followed here is ChEMBL document CHEMBL1140917, “Structure-activity relationships of antitubercular nitroimidazoles. 1. Structural features associated with aerobic and anaerobic activities of 4- and 5-nitroimidazoles” (2009).

Test [1] relates to Mycobacterium tuberculosis. The experiment in a line: Antimycobacterial activity against wild type Mycobacterium tuberculosis H37Rv NRP-2 stage after 3 weeks under anaerobic condition. In kind it is functional. In a few lines:
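Early-log Mtb in glycerol-free Dubos broth diluted 100-fold, sealed tubes (headspace ratio 0.5), stirred 180 rpm 20 days to NRP-2 (methylene blue reference). Cells exposed to two-fold drug dilutions (1.95-500 μM) with DMSO control, anaerobically at 37°C for 7 days. Washed thrice, serially diluted, spotted on 7H11 agar; after 3 weeks at 37°C, MAC = 90% reduction in visible growth.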

In test [2] the test system is Mycobacterium tuberculosis. Kind of test: Antimycobacterial activity against wild type Mycobacterium tuberculosis H37Rv ATCC 27294 after 2 weeks. In kind it is functional. The conditions noted are these: 336 h. The essentials:
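Aerobic MIC99: Mtb H37Rv grown to OD 0.5 in 7H9 broth with 0.05% Tween 80, 0.2% glycerol, ADC; diluted 1:1000. Compounds from DMSO stocks, 2-fold series giving 8 dilutions (1000 μM – 7.8 μM). 2 weeks at 37°C, growth read macroscopically; MIC99 = concentration preventing 99% growth. Three independent determinations.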

Test [3] concerns Mycobacterium tuberculosis. The experiment in a line: Ratio of Kcat/Km for Mycobacterium tuberculosis F420-dependent nitroreductase by Michaelis-Menten equation. On the set-up: unit not given here. The essentials: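 MBP-tagged Rv3547 (Ddn) expressed in E. coli (300 μM IPTG, 37 °C), amylose-affinity purified. F420H2 made enzymatically with Mtb FGD1, which was heat-inactivated (55°C, 15 min) and removed by ultrafiltration. Reactions in phosphate buffer pH 7.4, 50 μM F420, 0.6 μM enzyme, varying nitroimidazole concentrations, 25°C. Initial rates from absorbance gain at 400 nm (ε400 = 25.71 mM−1 cm−1).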

In brackets after ≈: the same amount, converted by molar mass. Where only a bound is given, the exact number is not on record here.

Usually MIC stands for the smallest concentration in the dilution series that meets the test's criterion for growth inhibition. In the case of `O=[N+]([O-])c1cnc2n1C[C@@H](O)CC2`, in test [1], the MAC was >100 µM. In test [2], the MIC is > 100 µM.
Take `O=[N+]([O-])c1cnc2n1C[C@H](OCc1ccc(OC(F)(F)F)cc1)CO2`: the kcat/Km in test [3] stood at 0.0817. Besides, the MAC in test [1] was 31.25 µM. Besides, in test [2], the MIC amounted to 4 µM (≈ 1.44 µg/mL).
As to `O=[N+]([O-])c1cn2c(n1)C=C[C@@H](OCc1ccc(OC(F)(F)F)cc1)C2`, the kcat/Km in test [3] came to 0.0476. The same compound had an MAC in test [1] of 62.5 µM. This compound returned a minimal inhibitory concentration (MIC) in test [2] of 25 µM (≈ 8.88 µg/mL).
In the case of `Cc1nc([N+](=O)[O-])cn1CCO`, in test [1], the MAC was >500 µM. Also, the MIC in test [2] was > 300 µM.
The like results for `COc1ncc([N+](=O)[O-])n1CCO` were, in that order, >500 µM and > 100 µM.
`Cc1ncc([N+](=O)[O-])n1CCO` [METRONIDAZOLE]: the MAC in test [1] was determined as 62.5 µM. Further, the MIC in test [2] is > 300 µM.
Turning to `COc1nc([N+](=O)[O-])cn1CCOCc1ccc(OC(F)(F)F)cc1`, the kcat/Km in test [3] amounted to 0.03. In test [1], this compound returned an MAC of 250 µM. The minimal inhibitory concentration (MIC) in test [2] was determined as 6.25 µM (≈ 2.26 µg/mL).
Consider `O=[N+]([O-])c1cnc2n1C[C@H](O)CC2`, for which the MAC in test [1] is >500 µM. Further, the MIC in test [2] is > 100 µM.
On to `Cc1nc([N+](=O)[O-])cn1CCOCc1ccc(OC(F)(F)F)cc1`, for which the MAC in test [1] is >500 µM. In addition, the MIC in test [2] was > 145 µM.
As to `CO[C@@H]1COc2nc([N+](=O)[O-])cn2C1`, the kcat/Km in test [3] is 0.0079. This compound came in with an MAC in test [1] of 250 µM. In addition, the MIC in test [2] is > 125 µM.
The like results for `Cc1ncc([N+](=O)[O-])n1CCOCc1ccc(OC(F)(F)F)cc1` were, in that order, 0.005, 250 µM and > 145 µM.
Take `O=[N+]([O-])c1cn2c(n1)CC[C@@H](OCc1ccc(OC(F)(F)F)cc1)C2`: the kcat/Km in test [3] came to 0.0235. Besides, the MAC in test [1] worked out at 250 µM. The compound also yielded an MIC in test [2] of 25 µM (≈ 8.93 µg/mL).
For the compound `O=[N+]([O-])c1cnc2n1C[C@H](O)CO2`, in test [3], the kcat/Km was 0.003. In addition, the MAC in test [1] was determined as 125 µM. In test [2], this compound yielded an MIC of 12.5 µM (≈ 2.31 µg/mL).
The like results for `O=[N+]([O-])c1cn2c(n1)OC[C@@H](O)C2` were, in that order, 0.005, 250 µM and > 100 µM.
The like results for `O=[N+]([O-])c1cn2c(n1)OC[C@@H](OCc1ccc(OC(F)(F)F)cc1)C2` [PRETOMANID] were, in that order, 0.145, 8 µM and 0.8 µM (≈ 0.287 µg/mL).
`FC(F)(F)Oc1ccc(CO[C@@H]2COc3nccn3C2)cc1`: the MAC in test [1] was >500 µM. For the same compound, the MIC in test [2] is > 160 µM.
